Assay results published in article PMC11212574 (Emerging Microbes & Infections, 2024).

Key:
Format in all cases: cell-based
Hsp27 phosphorylation = assay: Western blot of Hsp27 phosphorylation; conditions: SB203580 0.25-8 µM for 2 h, then EV-A71 MOI 10 for 6 h, RD cells (Fig 1A)
Summary of the method: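 RD cells were pre-treated 2 h with test peptide or small-molecule test compound (0–8 µM), then infected with EV-A71 at MOI 10 for 6 h. Cells were lysed in NP-40 buffer, assayed by Bradford, and 20 μg protein was run on 12% SDS-PAGE/PVDF. Blots were probed with phospho-Ser15/78/82 Hsp27 antibodies and HRP secondaries (1 h) and read by chemiluminescence. Loading controls were GAPDH for the compound and β-actin for peptides; peptide blots were quantified by densitometry.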

[1] = tested on: Hsp27/hnRNP A1 relocalization; conditions: for redistribution of Hsp27 and hnRNP A1 in EV-A71-infected RD cells: peptide 25 μM for 2 h, then EV-A71 MOI 40 for 6 h (Fig 7C-E, S7C-E)
Summary of the method: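 RD cells on coverslips were pretreated 2 h with the test compound, then infected with EV-A71 at MOI 40 for 6 h. Cells were fixed in 4% paraformaldehyde for 20 min, permeabilised in 0.5% Triton X-100 for 15 min and blocked in 5% BSA for 2 h. They were stained with anti-Hsp27/anti-hnRNP A1 and Alexa Fluor 488/594 secondaries, with DAPI or Hoechst nuclei, and imaged by confocal. M1 coefficient gave overlap with nuclear stain.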

[2] = tested on: Hsp27 nuclear translocation / hnRNP A1 cytosol translocation; assay: Nuclear/cytosol fraction assay upon EV-A71 infection; conditions: 0, 2, 4, 8 µM for 2 h, then EV-A71 MOI 10 for 6 h, RD cells (Fig 1C)
Summary of the method: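 RD cells were pretreated 2 h with the test compound (0–8 µM), then infected with EV-A71 at MOI 10 for 6 h. Cells were PBS-washed, scraped and pelleted. Cytoplasmic extract was taken on ice as the supernatant after 16,000 xg for 5 min. Nuclear extract was the supernatant after 16,000 xg for 10 min at 4°C. Both were analysed by western blot, with Lamin B1 as nuclear and GAPDH as cytosolic control.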

EV-A71 [3] = assay: Viral RNA by RT-qPCR; conditions: HEK 293T cells, 8 μM SB203580 2 h before EV-A71 infection for 9 h (Fig 6C)
EV-A71 [4] = assay: Virus titration; conditions: RD cells, peptide 25 μM for 2 h, EV-A71 MOI 0.1 for 24 h (Fig S8G)
Summary of the method: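 RD cells were pretreated 2 h with the test peptide, then infected with EV-A71. Supernatants were serially diluted 10-fold and added in quintuplicate to RD cells seeded 24 h earlier. TCID50 was calculated by the Kärber method after 120 h of infection.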

RD cells = assay: CCK-8 assay; conditions: peptide treatment for 2 days, CCK-8 (Fig S7B)
Summary of the method: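 RD cells were seeded at 1 × 10^4/well and held 1 day at 5% CO2. They were then exposed to the test peptide for 2 days. CCK-8 reagent was added with medium and incubated 1 h at 37°C, and OD was read at 450 nm.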

EV-A71 VP1 = EV-A71 VP1 protein level by western blot with densitometry; conditions: RD cells, peptide for 2 h, EV-A71 MOI 1 for 9 h (Fig S8E)
Summary of the method: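 RD cells were pretreated 2 h with the test peptide, then infected with EV-A71 (SHZH98 strain). Lysis was in NP-40 buffer, with protein measured by Bradford assay. 20 μg protein was run on 12% SDS-PAGE and transferred to PVDF. HRP secondary antibodies were applied for 1 h, with chemiluminescent detection. VP1 bands were quantified by densitometry against the respective untreated control.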

Row | Molecule | Hsp27 phosphorylation level at Ser15 and Ser82 (Hsp27 phosphorylation) | nuclear Hsp27 level upon EV-A71 infection ([1]; 2 µM for 2 h, then EV-A71 MOI 40 for 6 h, RD cells (Fig 1B)) | nuclear relocation of Hsp27 upon EV-A71 infection ([1]; 4 µM for 2 h, then EV-A71 MOI 40 for 6 h, RD cells (Fig 1B)) | cytosol translocation of hnRNP A1 (nuclear/cytosol fraction) [2] | nuclear translocation of Hsp27 (nuclear/cytosol fraction) [2] | effect on viral RNA level in Hsp27 S78A- and Hsp27 S78D-expressing cells (EV-A71 [3]) | redistribution of Hsp27 and hnRNP A1 in EV-A71-infected RD cells [1] | effect on viral titre (in words) (EV-A71 [4]) | CC50 (in words) (RD cells) | effect on VP1 level (in words) (EV-A71 VP1)
1 | C[S+]([O-])c1ccc(-c2nc(-c3ccncc3)c(-c3ccc(F)cc3)[nH]2)cc1 (stereo not drawn) [SB203580] | slightly decreased | markedly reduced nuclear Hsp27 level | further blocked to an invisible level | inhibited the cytosol translocation of hnRNP A1 in a dose-dependent manner | suppress the nuclear translocation of Hsp27 in a dose-dependent manner | no obvious effects | – | – | – | –
2 | RKKRRQRRR-AYSRAAAAQLSS [S78-3A] | – | – | – | – | – | – | partially suppressed | only mildly decreased | high CC50 | –
3 | RKKRRQRRR-YSREANQPKPSPKRESGEE [NC] | – | – | – | – | – | – | did not affect | – | high CC50 | no effect
